Measured values from ChEMBL document CHEMBL4354843, “Structure-Based Design of a Potent and Selective Covalent Inhibitor for SRC Kinase That Targets a P-Loop Cysteine” (J Med Chem, 2020).

How the values were obtained:
[1] = target: Calcium/calmodulin-dependent protein kinase type II subunit alpha (Homo sapiens) (UniProt Q9UQM7); test: Binding affinity to wild-type human partial length CAMK2A (M1 to K328 residues) expressed in bacterial expression system assessed as residual binding level at 1 uM by Kinomescan method relative to control
[2] = tested on: HCC827; test: Antiproliferative activity against human HCC827 cells assessed as reduction in cell viability incubated for 72 hrs by cell-titer glo assay; conditions: HCC827, 72 h
[3] = target: Cyclin-dependent kinase 13 (Homo sapiens) (UniProt Q14004); test: Binding affinity to wild-type human partial length CDC2L5 (H675 to S1054 residues) expressed in mammalian expression system assessed as residual binding level at 1 uM by Kinomescan method relative to control
[4] = target: Dual specificity protein kinase TTK (Homo sapiens) (UniProt P33981); test: Binding affinity to wild-type human partial length TTK (N505 to V798 residues) expressed in bacterial expression system assessed as residual binding level at 1 uM by Kinomescan method relative to control
Method in brief: (§1)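 Active site-directed competition binding panel (KinomeScan, 468 kinases). Test compound at 1 μM. Read-out is kinase binding remaining versus DMSO control, expressed as percent of control. Scores above 35% are treated as weak binding.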

[5] = target: Serine/threonine-protein kinase PRP4 homolog (Homo sapiens) (UniProt Q13523); test: Binding affinity to wild-type human partial length PRP4 (D657 to I1007 residues) expressed in bacterial expression system assessed as residual binding level at 1 uM by Kinomescan method relative to control
Method in brief: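 Active-site-directed competition binding panel of 468 kinases (KinomeScan), compound at 1 μM. The read-out is kinase remaining bound, given as a percentage of the DMSO control. […]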

[6] = target: Phosphatidylinositol 3-kinase catalytic subunit type 3 (Homo sapiens) (UniProt Q8NEB9); test: Binding affinity to wild-type human partial length VPS34 (S282 to H879 residues) expressed in mammalian expression system assessed as residual binding level at 1 uM by Kinomescan method relative to control; method in brief: as §1
[7] = target: Fibroblast growth factor receptor 1 (Homo sapiens, UniProt P11362); test: Binding affinity to wild-type human partial length FGFR1 (P357 to V669 residues) expressed in bacterial expression system assessed as residual binding level at 1 uM by Kinomescan method relative to control
[8] = target: Atypical kinase COQ8A, mitochondrial (Homo sapiens) (UniProt Q8NI60); test: Binding affinity to wild-type human full length ADCK3 (M280 to Q647 residues) expressed in bacterial expression system assessed as residual binding level at 1 uM by Kinomescan method relative to control
Method in brief: (§2)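 Active-site-directed KinomeScan competition binding panel covering 468 kinases, compound tested at 1 μM. Each readout is the kinase signal remaining with compound, expressed as a percentage of the DMSO control. […]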

[9] = target: NT-3 growth factor receptor (Homo sapiens) (UniProt Q16288); test: Binding affinity to wild-type human partial length TRKC (Q531 to G825 residues) expressed in mammalian expression system assessed as residual binding level at 1 uM by Kinomescan method relative to control
[10] = target: Serine/threonine-protein kinase 36 (Homo sapiens) (UniProt Q9NRP7); test: Binding affinity to wild-type human partial length STK36 (M1 to T271 residues) expressed in bacterial expression system assessed as residual binding level at 1 uM by Kinomescan method relative to control; method in brief: as §1
[11] = target: NUAK family SNF1-like kinase 2 (Homo sapiens) (UniProt Q9H093); test: Binding affinity to wild-type human partial length SNARK (P22 to A333 residues) expressed in mammalian expression system assessed as residual binding level at 1 uM by Kinomescan method relative to control
[12] = tested on: NCI-H1975; test: Antiproliferative activity against human NCI-H1975 cells assessed as reduction in cell viability incubated for 72 hrs by cell-titer glo assay; conditions: NCI-H1975, 72 h
[13] = target: Membrane-associated tyrosine- and threonine-specific cdc2-inhibitory kinase (Homo sapiens) (UniProt Q99640); test: Binding affinity to wild-type human partial length PKMYT1 (A88 to G366 residues) expressed in bacterial expression system assessed as residual binding level at 1 uM by Kinomescan method relative to control
[14] = target: Mitogen-activated protein kinase 1 (Homo sapiens) (UniProt P28482); test: Binding affinity to wild-type human full length ERK2 (M1 to S360 residues) expressed in bacterial expression system assessed as residual binding level at 1 uM by Kinomescan method relative to control; method in brief: as §2
[15] = target: Casein kinase I isoform epsilon (Homo sapiens) (UniProt P49674); test: Binding affinity to wild-type human full length CSNK1E (M1 to K416 residues) expressed in bacterial expression system assessed as residual binding level at 1 uM by Kinomescan method relative to control; method in brief: as §2
[16] = target: Ephrin type-B receptor 1 (Homo sapiens) (UniProt P54762); test: Binding affinity to wild-type human partial length EPHB1 (P589 to T911 residues) expressed in bacterial expression system assessed as residual binding level at 1 uM by Kinomescan method relative to control
[17] = target: NUAK family SNF1-like kinase 1 (Homo sapiens) (UniProt O60285); test: Binding affinity to wild-type human partial length ARK5 (E25 to I332 residues) expressed in bacterial expression system assessed as residual binding level at 1 uM by Kinomescan method relative to control
[18] = target: Serine/threonine-protein kinase TAO2 (Homo sapiens) (UniProt Q9UL54); test: Binding affinity to wild-type human partial length TAOK2 (M1 to A320 residues) expressed in mammalian expression system assessed as residual binding level at 1 uM by Kinomescan method relative to control
[19] = target: Serine/threonine-protein kinase PAK 1 (Homo sapiens) (UniProt Q13153); test: Binding affinity to wild-type human partial length PAK1 (S149 to H545 residues) expressed in bacterial expression system assessed as residual binding level at 1 uM by Kinomescan method relative to control
[20] = target: Cyclin-dependent kinase 5 (Homo sapiens) (UniProt Q00535); test: Binding affinity to wild-type human full length CDK5 (M1 to P292 residues) expressed in bacterial expression system assessed as residual binding level at 1 uM by Kinomescan method relative to control; method in brief: as §2
[21] = target: Mitogen-activated protein kinase 14 (Homo sapiens) (UniProt Q16539); test: Binding affinity to wild-type human full length p38-alpha (M1 to S360 residues) expressed in bacterial expression system assessed as residual binding level at 1 uM by Kinomescan method relative to control
Method in brief: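 KinomeScan, an active site-directed competition binding panel of 468 kinases. The test compound was at 1 μM. The readout is remaining kinase binding as a percentage of the DMSO control. Scores above 35% were treated as weak binding and not listed.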

[22] = target: cAMP-dependent protein kinase catalytic subunit PRKX (Homo sapiens) (UniProt P51817); test: Binding affinity to wild-type human partial length PRKX (M1 to F358 residues) expressed in bacterial expression system assessed as residual binding level at 1 uM by Kinomescan method relative to control

Sequence of Serine/threonine-protein kinase PRP4 homolog (Homo sapiens) (Q13523 whole entry, the tested form may be a part): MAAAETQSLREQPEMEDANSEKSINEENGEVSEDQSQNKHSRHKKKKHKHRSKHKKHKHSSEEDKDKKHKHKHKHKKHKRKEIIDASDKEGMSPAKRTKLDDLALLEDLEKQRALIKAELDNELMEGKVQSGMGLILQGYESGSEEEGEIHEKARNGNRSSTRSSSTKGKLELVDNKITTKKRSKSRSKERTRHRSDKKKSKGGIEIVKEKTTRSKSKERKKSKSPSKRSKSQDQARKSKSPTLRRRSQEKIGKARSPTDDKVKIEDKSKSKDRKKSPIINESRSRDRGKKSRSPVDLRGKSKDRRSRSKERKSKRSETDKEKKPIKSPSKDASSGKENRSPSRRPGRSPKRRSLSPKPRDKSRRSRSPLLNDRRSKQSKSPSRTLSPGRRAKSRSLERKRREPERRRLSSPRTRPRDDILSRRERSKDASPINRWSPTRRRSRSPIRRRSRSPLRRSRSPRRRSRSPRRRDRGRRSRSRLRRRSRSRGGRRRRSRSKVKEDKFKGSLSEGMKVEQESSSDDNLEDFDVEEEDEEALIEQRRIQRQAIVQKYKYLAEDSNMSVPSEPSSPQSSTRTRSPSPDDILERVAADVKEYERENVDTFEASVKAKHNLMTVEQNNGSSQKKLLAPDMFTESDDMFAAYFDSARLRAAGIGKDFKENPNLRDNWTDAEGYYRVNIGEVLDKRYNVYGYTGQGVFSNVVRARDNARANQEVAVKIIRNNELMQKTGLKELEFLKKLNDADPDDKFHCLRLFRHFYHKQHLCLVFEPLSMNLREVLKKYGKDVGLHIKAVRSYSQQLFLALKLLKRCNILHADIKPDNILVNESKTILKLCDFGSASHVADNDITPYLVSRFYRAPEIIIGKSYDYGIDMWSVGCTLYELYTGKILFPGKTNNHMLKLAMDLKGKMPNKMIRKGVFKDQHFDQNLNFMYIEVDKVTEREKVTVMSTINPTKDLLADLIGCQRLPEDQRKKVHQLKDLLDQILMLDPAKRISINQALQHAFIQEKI
Sequence of Membrane-associated tyrosine- and threonine-specific cdc2-inhibitory kinase (Homo sapiens) (Q99640 whole entry, the tested form may be a part): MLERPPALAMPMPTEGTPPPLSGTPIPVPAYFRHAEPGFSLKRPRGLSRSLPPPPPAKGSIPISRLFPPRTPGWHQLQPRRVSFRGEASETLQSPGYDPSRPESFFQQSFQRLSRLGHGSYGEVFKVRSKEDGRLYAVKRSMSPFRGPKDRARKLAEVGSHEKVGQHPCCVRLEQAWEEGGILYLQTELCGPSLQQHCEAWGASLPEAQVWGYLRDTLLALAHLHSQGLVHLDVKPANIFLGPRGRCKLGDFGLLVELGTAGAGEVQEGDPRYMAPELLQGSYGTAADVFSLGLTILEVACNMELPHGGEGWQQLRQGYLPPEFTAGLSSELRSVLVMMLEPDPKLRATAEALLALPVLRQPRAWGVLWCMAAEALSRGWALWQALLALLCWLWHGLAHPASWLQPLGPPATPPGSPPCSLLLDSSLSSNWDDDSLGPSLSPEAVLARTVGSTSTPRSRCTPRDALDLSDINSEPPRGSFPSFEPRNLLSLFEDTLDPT
Sequence of NUAK family SNF1-like kinase 1 (Homo sapiens) (O60285 whole entry, the tested form may be a part): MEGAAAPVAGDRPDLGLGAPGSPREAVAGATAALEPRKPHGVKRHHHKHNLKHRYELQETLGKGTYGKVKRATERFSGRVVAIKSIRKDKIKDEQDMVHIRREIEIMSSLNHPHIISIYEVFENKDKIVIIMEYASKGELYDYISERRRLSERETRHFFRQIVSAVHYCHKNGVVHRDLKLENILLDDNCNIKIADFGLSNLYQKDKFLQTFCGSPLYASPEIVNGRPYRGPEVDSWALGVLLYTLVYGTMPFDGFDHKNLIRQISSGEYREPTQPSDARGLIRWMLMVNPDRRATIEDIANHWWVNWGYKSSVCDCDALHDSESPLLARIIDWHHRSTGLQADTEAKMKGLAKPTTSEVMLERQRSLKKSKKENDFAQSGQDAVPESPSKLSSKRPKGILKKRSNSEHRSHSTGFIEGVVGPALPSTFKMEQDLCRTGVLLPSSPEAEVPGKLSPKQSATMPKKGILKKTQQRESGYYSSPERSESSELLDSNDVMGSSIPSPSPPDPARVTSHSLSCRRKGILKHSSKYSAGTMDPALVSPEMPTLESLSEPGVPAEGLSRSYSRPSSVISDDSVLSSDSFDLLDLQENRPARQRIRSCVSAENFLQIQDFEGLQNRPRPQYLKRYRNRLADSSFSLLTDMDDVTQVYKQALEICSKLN
Sequence of Ephrin type-B receptor 1 (Homo sapiens) (P54762 whole entry, the tested form may be a part): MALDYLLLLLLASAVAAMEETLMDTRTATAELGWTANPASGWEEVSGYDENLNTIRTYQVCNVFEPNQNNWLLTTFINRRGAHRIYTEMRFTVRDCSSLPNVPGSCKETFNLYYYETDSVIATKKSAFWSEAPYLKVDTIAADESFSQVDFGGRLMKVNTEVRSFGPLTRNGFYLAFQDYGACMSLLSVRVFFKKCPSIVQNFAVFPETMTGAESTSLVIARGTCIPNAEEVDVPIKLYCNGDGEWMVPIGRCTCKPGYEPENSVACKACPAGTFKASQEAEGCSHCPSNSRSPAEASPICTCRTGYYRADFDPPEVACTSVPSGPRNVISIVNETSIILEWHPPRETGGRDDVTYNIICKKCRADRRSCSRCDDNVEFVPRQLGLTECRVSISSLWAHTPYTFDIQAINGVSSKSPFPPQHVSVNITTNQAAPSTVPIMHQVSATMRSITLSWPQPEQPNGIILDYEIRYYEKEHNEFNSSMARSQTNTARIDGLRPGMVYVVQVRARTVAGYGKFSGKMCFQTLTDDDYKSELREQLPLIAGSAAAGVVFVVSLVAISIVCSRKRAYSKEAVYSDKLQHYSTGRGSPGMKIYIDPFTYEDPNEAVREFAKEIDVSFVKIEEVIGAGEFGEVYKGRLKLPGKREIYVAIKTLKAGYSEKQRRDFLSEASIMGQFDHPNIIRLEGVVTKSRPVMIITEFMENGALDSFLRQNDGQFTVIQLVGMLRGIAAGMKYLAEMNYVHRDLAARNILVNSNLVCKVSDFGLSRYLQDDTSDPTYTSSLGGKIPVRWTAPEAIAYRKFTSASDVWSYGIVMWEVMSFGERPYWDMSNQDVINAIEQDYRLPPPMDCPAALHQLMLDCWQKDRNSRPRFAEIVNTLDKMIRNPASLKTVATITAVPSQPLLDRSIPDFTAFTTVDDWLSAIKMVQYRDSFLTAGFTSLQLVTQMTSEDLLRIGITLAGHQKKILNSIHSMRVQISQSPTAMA
Sequence of Serine/threonine-protein kinase TAO2 (Homo sapiens) (Q9UL54 whole entry, the tested form may be a part): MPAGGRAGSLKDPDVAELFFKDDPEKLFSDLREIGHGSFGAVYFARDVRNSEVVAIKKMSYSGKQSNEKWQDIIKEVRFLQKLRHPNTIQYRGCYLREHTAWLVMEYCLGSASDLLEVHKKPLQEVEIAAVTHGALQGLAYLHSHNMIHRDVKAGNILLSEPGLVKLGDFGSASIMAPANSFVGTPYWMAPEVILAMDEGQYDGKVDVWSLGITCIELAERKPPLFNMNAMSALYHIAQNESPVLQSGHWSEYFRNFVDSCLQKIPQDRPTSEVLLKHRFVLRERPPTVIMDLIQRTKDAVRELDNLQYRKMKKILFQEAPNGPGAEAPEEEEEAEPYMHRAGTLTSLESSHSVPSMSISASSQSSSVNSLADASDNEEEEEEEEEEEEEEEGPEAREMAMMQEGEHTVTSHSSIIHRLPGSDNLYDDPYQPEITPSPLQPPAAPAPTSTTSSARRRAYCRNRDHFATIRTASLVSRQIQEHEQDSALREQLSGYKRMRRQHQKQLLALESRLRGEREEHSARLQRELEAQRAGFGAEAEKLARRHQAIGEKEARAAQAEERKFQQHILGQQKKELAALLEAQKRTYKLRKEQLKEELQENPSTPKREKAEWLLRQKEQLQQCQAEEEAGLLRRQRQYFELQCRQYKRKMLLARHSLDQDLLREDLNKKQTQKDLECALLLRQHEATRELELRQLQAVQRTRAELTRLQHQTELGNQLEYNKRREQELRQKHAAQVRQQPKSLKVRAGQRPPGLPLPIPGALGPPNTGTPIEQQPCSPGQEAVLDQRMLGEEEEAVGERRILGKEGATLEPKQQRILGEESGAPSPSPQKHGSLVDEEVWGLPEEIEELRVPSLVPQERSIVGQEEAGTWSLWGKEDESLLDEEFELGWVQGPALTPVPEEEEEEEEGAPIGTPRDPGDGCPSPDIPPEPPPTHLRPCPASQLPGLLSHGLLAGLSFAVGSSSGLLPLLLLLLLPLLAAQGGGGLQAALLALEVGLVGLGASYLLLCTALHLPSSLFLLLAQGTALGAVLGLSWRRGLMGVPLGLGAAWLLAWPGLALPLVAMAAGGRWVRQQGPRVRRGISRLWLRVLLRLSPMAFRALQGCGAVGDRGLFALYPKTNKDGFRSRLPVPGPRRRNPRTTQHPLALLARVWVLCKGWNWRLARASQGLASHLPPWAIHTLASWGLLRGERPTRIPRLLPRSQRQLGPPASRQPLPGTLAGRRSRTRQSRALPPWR
Sequence of Calcium/calmodulin-dependent protein kinase type II subunit alpha (Homo sapiens) (Q9UQM7 whole entry, the tested form may be a part): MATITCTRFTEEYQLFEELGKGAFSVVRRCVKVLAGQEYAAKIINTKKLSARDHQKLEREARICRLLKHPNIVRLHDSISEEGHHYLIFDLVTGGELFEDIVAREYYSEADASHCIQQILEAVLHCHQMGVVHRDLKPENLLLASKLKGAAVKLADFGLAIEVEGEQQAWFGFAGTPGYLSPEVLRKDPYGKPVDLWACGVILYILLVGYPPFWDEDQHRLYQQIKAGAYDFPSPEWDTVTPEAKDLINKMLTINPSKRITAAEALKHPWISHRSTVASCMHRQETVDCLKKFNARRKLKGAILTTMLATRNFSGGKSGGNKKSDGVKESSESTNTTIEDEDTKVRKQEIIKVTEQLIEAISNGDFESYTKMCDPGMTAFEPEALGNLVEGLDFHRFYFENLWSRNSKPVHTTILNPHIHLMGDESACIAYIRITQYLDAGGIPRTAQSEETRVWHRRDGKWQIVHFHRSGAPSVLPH

C=CC(=O)Nc1ccccc1Nc1nc(Nc2ccc(N3CCN(C)CC3)cc2)ncc1C(=O)Nc1c(C)cccc1Cl
Activity [1]: 100% | IC50 [2]: 500 nM | Activity [3]: 92% | Activity [4]: 94% | Activity [5]: 81% | Activity [6]: 98% | Activity [7]: 100% | Activity [8]: 100% | Activity [9]: 100% | Activity [10]: 47% | Activity [11]: 100% | IC50 [12]: 300 nM | Activity [13]: 100% | Activity [14]: 100% | Activity [15]: 100% | Activity [16]: 66% | Activity [17]: 100% | Activity [18]: 100% | Activity [19]: 100% | Activity [20]: 100% | Activity [21]: 28% | Activity [22]: 100%
